Measurements from different studies.
Each line is one published result; the experiments were not run side by side.
Target: Dual serine/threonine and tyrosine protein kinase (DSTYK, Homo sapiens, UniProt Q6XUX3)
One construct used (Q6XUX3 1-929): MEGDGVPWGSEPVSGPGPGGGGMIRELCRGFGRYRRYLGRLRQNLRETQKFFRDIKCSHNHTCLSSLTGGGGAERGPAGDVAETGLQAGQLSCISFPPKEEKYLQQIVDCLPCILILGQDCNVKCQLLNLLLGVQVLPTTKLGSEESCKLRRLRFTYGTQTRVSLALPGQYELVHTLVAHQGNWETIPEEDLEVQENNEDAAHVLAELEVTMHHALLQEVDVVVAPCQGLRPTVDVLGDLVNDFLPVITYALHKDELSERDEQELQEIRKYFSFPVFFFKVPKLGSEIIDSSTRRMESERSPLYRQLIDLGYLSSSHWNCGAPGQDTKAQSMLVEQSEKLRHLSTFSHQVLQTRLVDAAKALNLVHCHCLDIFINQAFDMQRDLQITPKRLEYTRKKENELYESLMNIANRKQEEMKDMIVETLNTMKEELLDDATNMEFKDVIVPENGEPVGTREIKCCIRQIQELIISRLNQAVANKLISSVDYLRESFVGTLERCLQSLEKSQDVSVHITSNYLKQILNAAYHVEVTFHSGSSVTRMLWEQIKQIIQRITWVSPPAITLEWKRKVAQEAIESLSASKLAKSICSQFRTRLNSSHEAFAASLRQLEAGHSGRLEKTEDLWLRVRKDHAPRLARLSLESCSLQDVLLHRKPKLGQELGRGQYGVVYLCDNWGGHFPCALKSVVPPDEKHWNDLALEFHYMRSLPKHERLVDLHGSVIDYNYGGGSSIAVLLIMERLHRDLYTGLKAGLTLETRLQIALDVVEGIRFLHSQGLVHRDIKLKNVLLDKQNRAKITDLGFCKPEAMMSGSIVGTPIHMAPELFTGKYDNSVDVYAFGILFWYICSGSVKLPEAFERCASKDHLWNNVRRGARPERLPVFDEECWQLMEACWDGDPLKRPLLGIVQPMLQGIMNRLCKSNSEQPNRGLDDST

Structure (SMILES)	assay	setting	measurement	result
Cc1sc(C(=O)NC2COC2)cc1-n1cc(NC(=O)Nc2c(F)cccc2Cl)cn1	enzyme activity, inhibitor	10 µM	remaining activity	96.6%
O=C1Nc2ccc(Cl)cc2C1=Cc1cc(Cl)c(O)c(Cl)c1	cell-free assay	0.5 µM	remaining signal	89.6%
CSc1cccnc1N1CCN(Cc2nc3ccccc3[nH]2)CC1	cell-free assay, competition with immobilised ligand	1 µM	remaining binding	76%
CC(C)(C)c1nc2c(s1)c1nc(N)ncc1c1ccc(NS(=O)(=O)c3c(F)cccc3F)c(F)c12	enzyme activity, inhibitor, radiometric	1 µM	remaining activity	83%
O=C(Nc1cnn(-c2csc(C(=O)NC3COC3)c2)c1)Nc1ccccc1Cl	enzyme activity, inhibitor	5 µM	remaining activity	102%
CCCOc1ccc([C@H]2[C@H](C(=O)O)[C@@H](c3ccc4c(c3)OCO4)CN2CC(=O)Nc2c(CC)cccc2CC)cc1	cell-free assay, competition with immobilised ligand	1 µM	remaining binding	73%
Nc1ncnc2occ(-c3ccc(NC(=O)Nc4cc(C(F)(F)F)ccc4F)cc3)c12	cell-free assay, inhibitor	20 µM	remaining signal	2.8%
CC(C)(C)c1nc(-c2cccc(NS(=O)(=O)c3c(F)cccc3F)c2F)c(-c2ccnc(N)n2)s1	enzyme activity, inhibitor, radiometric	1 µM	remaining activity	82%
Cc1ccc(C(=O)Nc2ccc(CN3CCN(C)CC3)c(C(F)(F)F)c2)cc1C#Cc1cnc2cccnn12	enzyme activity, inhibitor	23.5 nM	remaining activity	95%
N#CCCc1ccc2c(c1)-c1[nH]c3ccc([N+](=O)[O-])cc3c1CC(=O)N2	cell-free assay	0.5 µM	remaining signal	67.1%
Cc1cc(-n2nc(Cc3cc(F)cc(C(F)(F)F)c3)nc2C)ccc1C(N)=O	cell-free assay, competition with immobilised ligand	1 µM	remaining binding	97%
Cc1cnn2ncc(-c3ccnc(N(C)C)n3)c2c1	binding	1 µM	remaining binding	97%
Cc1ccc(Nc2nccc(N(C)c3ccc4c(C)n(C)nc4c3)n2)cc1S(N)(=O)=O	enzyme activity, inhibitor	0.5 µM	remaining activity	94.3%
CC1=C(C#N)[C@@H](c2ccc3[nH]nc(C)c3c2)C(C#N)=C(c2ccc(Cl)cc2)N1	cell-free assay, competition with immobilised ligand	1 µM	remaining binding	100%
CC(C)(O)[C@H]1CC[C@H](Nc2ccc3ncc(-c4cccc(C(F)(F)F)c4)n3n2)CC1	enzyme activity, inhibitor	1 µM	remaining activity	97.1%
